Measurements from paper PMC11568512 (Chemical communications (Cambridge, England), 2024).

Key:
[1] = tested on: ferritin heavy chain (ferritin H); test: Western blot of iron handlers; assay type: cell-based; conditions: DFX 50 μM, QT and IQT 5 μM, FAC 50 μM
Procedure, shortened: (§1)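 A2780 cancer cells were exposed to test compounds (5 μM) or the reference iron chelator deferasirox (50 μM), with DMSO vehicle as control. Transferrin receptor 1 and ferritin heavy chain were probed by Western blot as markers of iron signalling. Statistics used t-tests versus DMSO vehicle.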

A2780 cells = test: Cell cycle analysis by flow cytometry; assay type: cell-based; conditions: A2780, 24-hour incubation, DFX 50 μM, QT and IQT 5 μM
MDA-MB-231 = test: Antiproliferative activity, resazurin assay; assay type: cell-based; conditions: Homo sapiens, MDA-MB-231, 72 h, read-out: IC50 MDA-MB-231
[2] = tested on: tested cancer cell lines (MDA-MB-231, A2780); test: Antiproliferative activity, text summary over tested cancer cell lines; assay type: cell-based; conditions: 72 h, read-out: IC50 range in the tested cancer cell lines
[3] = tested on: transferrin receptor 1 (TfR1); test: Western blot of iron handlers; assay type: cell-based; conditions: DFX 50 μM, QT and IQT 5 μM, FAC 50 μM
Procedure, shortened: as §1

A2780 = test: Antiproliferative activity, resazurin assay; assay type: cell-based; conditions: Homo sapiens, A2780, 72 h, read-out: IC50 A2780
[4] = cited from earlier work

Row | IC50 (MDA-MB-231) [µM] | IC50 [2] [µM] | IC50 (A2780) [µM] | Molecule | ferritin H expression level [1] | cell cycle effect (A2780 cells) | TfR1 expression level [3] | reduction in FBS [4]
1 | 15 ± 2 | 10 to 20 | 12 ± 2 | O=C(O)c1ccc(-n2nc(-c3ccccc3O)nc2-c2ccccc2O)cc1 [DFX, deferasirox] | degradation of ferritin | cell accumulation in the S-phase | upregulation of TfR1 | 
2 |  |  |  | Cc1nc(-[n+]2nc(-c3ccccc3)nn2-c2ccccc2)sc1C.[Br-] [MTT, 3-(4,5-dimethyl-2-thiazolyl)-2,5-diphenyl-tetrazolium] |  |  |  | prone to reduction in FBS
3 |  |  |  | ferric ammonium citrate [FAC] | upregulation of ferritin |  | decreased TfR1 expression | 
